MC4R antagonist – antagonists of human melanocortin 4 receptor (MC4R) | MC4R-expressing cells, MTII-stimulated cAMP, LANCE TR-FRET | inhibition, % at 6.5 µM | 0.48% of 360,000 active;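 active = inhibition above its plate's cutoff, the mean of tested wells on that plate plus 3 SD, cut at about 29% in these data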
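Assay system: U2OS cells stably expressing human melanocortin 4 receptor (MC4R) / Dosing: 6.5 µM / Timing: compound 30 min, challenge 1 h, detection 1 h / Measured by: Eu-cAMP/anti-cAMP TR-FRET, emission 671 nm / Replicates: singlicate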
HTR2A ag – activates the mouse 5-HT2A serotonin receptor; P35363; CHO-K1 mHTR2A beta-arrestin complementation, luminescence; percent of 30 µM serotonin response; activation, % at 7.6 µM; 0.66% of 360,000 active; AID 624169;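 active = activation above a run cutoff, the mean activation of all tested compounds plus 3 SD, cut at about 14% in these data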
Target sequence (P35363 whole entry, looked up): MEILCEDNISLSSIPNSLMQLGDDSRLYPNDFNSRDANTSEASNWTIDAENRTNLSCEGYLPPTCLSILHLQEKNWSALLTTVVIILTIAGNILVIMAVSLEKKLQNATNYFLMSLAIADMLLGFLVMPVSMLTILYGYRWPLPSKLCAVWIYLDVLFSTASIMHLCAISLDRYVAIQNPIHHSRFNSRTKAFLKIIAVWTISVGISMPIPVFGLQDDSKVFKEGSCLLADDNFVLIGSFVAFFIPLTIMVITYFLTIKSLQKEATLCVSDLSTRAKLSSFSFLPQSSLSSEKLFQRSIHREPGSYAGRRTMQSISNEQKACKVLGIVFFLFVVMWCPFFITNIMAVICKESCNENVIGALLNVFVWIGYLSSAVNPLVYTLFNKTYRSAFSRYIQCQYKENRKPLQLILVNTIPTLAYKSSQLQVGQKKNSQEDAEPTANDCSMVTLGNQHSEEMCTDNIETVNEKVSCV
EBI2 block – blocks human EBI2 receptor beta-arrestin signaling | P32249 | 0.81% of 360,000 active | EBI2 beta-arrestin recruitment, luminescence, 7a,25-OHC stimulated | inhibition, % at 5 µM; in the data active = inhibition above about 38%;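 also: enzyme fragment complementation signal reports receptor beta-arrestin coupling in cells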
MC4R barr agon – activates human MC4R beta-arrestin recruitment. 0.98% of 360,000 active. AID 540308. U2OS MC4R beta-arrestin complementation, luminescence; percent of melanotan II response, DMSO zero. activation, % at 8.9 µM. P32245;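 active = activation above a per-plate cutoff, the mean activation of sample wells on that plate plus 3 SD, cut at about 8% in these data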
U2OS cAMP counter – nonselective cAMP signaling inhibitor, MC4R antagonist counter-screen | shares compounds with MC4R antagonist | parental U2OS, forskolin cAMP, LANCE TR-FRET | inhibition, % at 6.5 µM | 26% of 1,600 active | AID 602193;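 active = mean inhibition over triplicates above the low-control well mean plus 3 SD, set per campaign, cut at about 13% in these data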;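 also: signal is single emission at 671 nm which falls as cellular cAMP rises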
MC4R cAMP antag – human MC4R cAMP antagonism confirmation | shares compounds with MC4R antagonist | MC4R-expressing cells, MTII-stimulated cAMP, TR-FRET | inhibition, % at 6.5 µM | 27% of 1,600 active | AID 602195; in the data active = inhibition above about 29%
A number is an active result; i = inactive; nt = no result shown. The list is not random: actives were taken first. Their share in the collection is about 2.8%.

SMILES	MC4R antagonist	HTR2A ag	EBI2 block	MC4R barr agon	U2OS cAMP counter	MC4R cAMP antag
COc1ccccc1CN(C)C(=O)C(NC(=O)Cc1cccc2ccccc12)C(C)C (stereo not given)	36	i	i	i	i	i
Cc1cnc(C(=O)OCC(=O)c2ccc(Br)s2)cn1	30	i	i	i	13	i
Cc1ccnc2nc(C(=O)OCC(=O)N3CCc4ccccc43)nn12	34	i	i	i	i	i
O=C(NCc1ccccc1)c1nc(S(=O)(=O)Cc2ccccc2)ncc1Cl	48	i	i	i	34	60
COC(=O)C1=C(CS(=O)(=O)c2ccccc2)NC(=O)NC1c1ccccc1 (stereo not given)	i	i	i	i	nt	nt
CS(=O)(=O)c1ccc(C(=O)OCC(=O)NC(=O)C2CCCCC2)cc1[N+](=O)[O-]	33	i	i	i	25	43
CCOc1ccc(CNC(=O)C2CCN(c3nnc(C)c4c(C)n(-c5ccc(C)cc5)nc34)CC2)cc1	i	i	i	i	nt	nt
C/C(Cn1cnc([N+](=O)[O-])n1)=N\NC(=O)c1ccc(O)cc1O	i	i	i	i	nt	nt
CCOC(=O)CC(=O)NC(C)(C)CCCCC(C)(C)NC(=O)CC(=O)OCC	29	i	i	i	i	i
CCOC(=O)C1(C)CCN1C(=O)c1ccccc1Br (stereo not given)	i	i	i	i	nt	nt
O=C(CCNC(=O)c1ccc([N+](=O)[O-])cc1)Nc1ccc(F)c(F)c1F	32	i	i	i	i	i
Cc1ccc(Cl)cc1-c1cc(C(=O)N2CCN(c3ccncc3)CC2)[nH]n1	i	i	i	i	nt	nt
Cc1cc(C)n(-c2nnc(Cl)c3ccccc23)n1	37	i	i	i	30	46
O=C(Cn1ncc(Cl)c(Cl)c1=O)N1CCN(Cc2ccccc2)CC1	29	i	i	i	26	40
O=S1(=O)CC(N2CC=CC2)CN1Cc1cn(Cc2ccccc2)nn1 (stereo not given)	nt	i	i	nt	nt	nt
Cc1ccc(S(=O)(=O)N2CCC[C@H]2C(=O)OCC(=O)N2CCc3ccccc32)cc1	31	i	i	i	i	i
CC1(C(=O)Nc2ccc(F)c(Cl)c2)Cc2c(-c3ccc(C(N)=O)cc3)ccnc2O1 (stereo not given)	i	i	i	i	nt	nt
COc1ccc(C(C(=O)NC2CCCCC2)N(C(=O)CCCC(=O)Nc2ccccn2)c2ccc3c(c2)OCCO3)cc1 (stereo not given)	33	i	i	i	i	i
COc1ccccc1Cc1c(C2CCCCC2)nc2c3ccccc3ccn12	nt	i	i	nt	nt	nt
CC(C)c1cc(Cn2c3ccccc3c(=O)n2C(C)C)on1	nt	i	i	nt	nt	nt
CCOc1ccc(C(=O)NCC(=O)OC2CCOC2=O)cc1OCC (stereo not given)	32	i	i	i	16	i
COc1ccc(-n2c(-c3cccc(OC)c3)nc(=S)c3c2CCCC3)cc1	31	i	i	i	17	33
O=C(COC(=O)[C@@H]1CCCN1S(=O)(=O)c1ccc(Cl)cc1)NC12CC3CC(CC(C3)C1)C2	32	i	i	i	14	34
COc1ccc(Cc2c(C3CCCCC3)nc3ccc(Cl)cn23)c(C)c1	nt	i	i	nt	nt	nt
Cc1ccc(Cn2ncc(Cl)c(Cl)c2=O)cc1	49	i	i	i	33	50
SMILES	MC4R antagonist	HTR2A ag	EBI2 block	MC4R barr agon	U2OS cAMP counter	MC4R cAMP antag
CCCCNC(=O)C1(C)CCCCN1Cc1ccc(-c2ccccc2)cc1 (stereo not given)	i	i	i	i	nt	nt
O=C(COc1ccccc1[N+](=O)[O-])OCC(=O)c1ccc(Br)s1	45	i	i	i	14	38
Cc1ccnc2nc(C(=O)OCC(=O)c3ccccc3)nn12	i	i	i	i	nt	nt
Brc1ccc(-c2nnc3sc(CNC4CCCC4)cn23)cc1	32	i	i	i	17	33
CC1=C(C(=O)N2CCOCC2)CC(CC(=O)NCCN2CCOCC2)C(=O)N1Cc1ccccc1 (stereo not given)	i	i	i	i	nt	nt
COCCNC(=S)N1CCc2cc(OC)c(OC)cc2C1COc1cc(C)cc(C)c1 (stereo not given)	29	i	i	i	i	i
CCN(CC)C(=O)C(=O)Nc1ccc(Oc2ccccc2)cc1	33	i	i	i	i	i
CCS(=O)(=O)c1ncc(Cl)c(C(=O)Nc2ccc(S(=O)(=O)N3CCCC(C)C3)cc2)n1 (stereo not given)	41	i	50	i	i	i
COc1ccc(-c2noc(CCC(=O)NCCc3cccc(C)c3)n2)cc1	29	i	i	i	i	i
Clc1ccc(CN(Cc2ccccc2)C(c2cccs2)c2nnnn2C2CCCC2)cc1 (stereo not given)	i	i	i	i	nt	nt
Cc1cnc(NC(=O)Cc2ccccc2Cl)s1	30	i	i	i	i	i
CC(=O)Nc1cccc(Oc2nc(NC(C)C)nc3cc(-c4ccccc4)sc23)c1	i	i	i	i	nt	nt
Cc1cccc(N2CCN(c3ccc(N4C(=O)CCCC4=O)cc3[N+](=O)[O-])CC2)c1C	i	i	i	i	nt	nt
CSc1ccccc1NC(=O)Nc1cccc(Cl)c1C	i	i	i	i	nt	nt
CCc1nnc(NC(=O)c2nc(S(=O)(=O)Cc3ccccc3)ncc2Cl)s1	30	i	i	i	i	i
O=S(=O)(Cc1cc(Cl)nc(-c2ccncc2)n1)c1ccccc1	42	i	i	i	i	i
C[C@H]1CN([C@@H](C)CO)C(=O)CCCn2nncc2CO[C@H]1CN(C)C(=O)Nc1cccc2ccccc12	nt	i	i	nt	nt	nt
Nc1ccc2nn(-c3cc([N+](=O)[O-])ccc3O)nc2c1	29	i	i	i	i	i
COCCCN(Cc1cc(OC)c(OC)c(OC)c1)C(=S)Nc1cccc(Cl)c1	i	i	i	i	nt	nt
COc1ccc(CNC(=O)c2ccc(-c3ccc(F)c(F)c3)c3ccoc23)cc1OC	40	i	i	i	i	i
CCC(C)Nc1nc(-c2ccccn2)nc2ccccc12 (stereo not given)	i	i	i	i	nt	nt
CCC(=O)Nc1ccc(Cl)c(NC(=S)NC(=O)c2ccco2)c1	i	i	i	i	nt	nt
CS(=O)(=O)c1ccc(C(=O)OCC(=O)NC(=O)C2COc3ccccc3O2)cc1[N+](=O)[O-] (stereo not given)	31	i	i	i	i	i
CN(C)CCCN(C(=O)c1ccc(S(=O)(=O)N(C)C2CCCCC2)cc1)c1nc2ccc(F)cc2s1	i	i	i	i	nt	nt
CN1CCN(c2ccc(Cl)cc2NC(=O)c2cc(=O)[nH]c3ccccc23)CC1	i	i	i	i	nt	nt
O=C(NCc1ccccc1)c1c(Cl)nc(Cl)c(Cl)c1Cl	64	i	i	i	45	64
C#CCOCCOCCOCCNc1nc(N2CCN(C(=O)[C@H](C)n3cc(CCCN=C(N)N)nn3)CC2)nc(N2CCN(C(=O)[C@H](C)n3cc(CCCN=C(N)N)nn3)CC2)n1	i	i	i	i	nt	nt
Cc1nc2ccc(NC(=O)c3ccc(S(=O)(=O)N(C)c4ccccc4)cc3)cc2s1	30	i	i	i	27	i
COc1cc(C2=CN(Cc3ccccc3)CCC2=O)cc(OC)c1OC	i	i	i	i	nt	nt
